Assay [1] can be described thus: inhibitors of TNFa-induced NFkB p65 translocation, primary screen, imaging, HUVEC, MLSMR starter and 10KST1 sets (AID 438;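 active = inhibition above 20% together with a positive visual image hit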;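 note: compound added about 3h40 before a 20 min TNFalpha stimulation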;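 for inhibition: signal is the nuclear over cytoplasmic p65 intensity ratio per well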). The settings on record: HUVEC TNFa-induced p65 nuclear translocation; cell count: measured here: nuclei count (cytotoxicity indicator), at 2.08 µM; inhibition: at 2 µM, stronger effect = higher value, 0% TNFa-plus-vehicle, 100% no-TNFa wells.
Assay [2] can be described thus: endothelial E-selectin expression blockers – imaging, HUVEC, immunofluorescence, MLSMR starter and 10KST1 sets, primary screen (AID 487).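 For inhibition: signal is fraction of cell area covered by stained E-selectin grains.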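 For nuclei count: 100% = median nuclei count of all wells on the same plate.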 The settings on record: HUVEC TNFalpha-induced E-selectin immunofluorescence imaging, at 2 µM; inhibition: stronger effect = higher value; nuclei count: measured here: cell number, toxicity.
A short description of assay [3]: Primary imaging screen for DUSP6 inhibitors that restore phospho-Erk in transfected HeLa cells, chemical complementation (AID 609;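 active = compounds giving at least 50% inhibition in the cell-based MKP-3 phosphatase rescue imaging test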;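 for inhibition: phospho-Erk level distribution per well compared with pooled transfected vehicle control wells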). The note with it: HeLa MKP-3 transfected, phospho-Erk imaging KS statistic, at 10 µM, cells stimulated with TPA for 15 min.
The target of assay [4] is Dual specificity protein phosphatase 6 (Homo sapiens) (UniProt Q16828). Described as above. The note with it: HeLa MKP-3 transfected, phospho-Erk imaging KS statistic; at 10 µM; stronger effect = higher value; cells stimulated with TPA for 15 min.
Assay [5] addresses Voltage-gated potassium channel subunit beta-2 (Rattus norvegicus) (UniProt P62483). In words: inhibitors of rat Kvbeta2 reductase activity – biochemical, NADPH fluorescence, primary screen (AID 622;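 active = fluorescence slope higher than the sample average by over 3 SD, cut at about -0.22 in these data, passing the limit was not always enough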;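 note: slope of raw intensity against log time taken from 70 to 1610 s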). The settings on record: recombinant KvBeta, 4-cyanobenzaldehyde reduction, at 10 µM, stronger effect = higher value.
The target is the same in assay [6]. Put plainly: enhancers of rat Kvbeta2 NADPH turnover – biochemical, NADPH fluorescence, primary screen (AID 623;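 active = NADPH fluorescence slope more negative than the mean of all samples by about 3 SD, 99.7% confidence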;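 note: fluorescence intensity change per second fitted from 20 to 320 s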). The settings on record: Recombinant KvBeta, NADPH fluorescence decrease slope, 10 min; at 10 µM; stronger effect = lower value.
Assay [7] concerns the target Muscarinic acetylcholine receptor M4 (Homo sapiens) (UniProt P08173). In words: M4-linked GIRK flux change, two-sided – cell-based, HEK293 M4/GIRK, thallium flux, BTC-AM, M4 allosteric agonist project, primary screen (AID 625;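 active = fluorescence slope after compound addition differing from the mean of all tested samples at 99.7% confidence, mostly higher but some lower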;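 note: thallium influx through GIRK channels coupled to M4 in HEK293 cells with BTC-AM dye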). The note with it: at 10 µM, actives lie on both sides. Summed up:
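Material: M4/GIRK1/GIRK2 stable HEK293 cell line. Medium: pH 7.3 thallium assay buffer. Dosing: single compound concentration, 10 µM final. Schedule: 1 h dye loading, 2 min kinetic read. Measured by: kinetic fluorescence with BTC-AM dye. Read-out: post-addition slope, 15–24 s, of baseline-normalized fluorescence. Benchmarks: carbachol and DMSO controls.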

Assay [8] can be described thus: inhibitors of larval lipid processing in zebrafish, primary screen, whole organism, PED6 fluorescence, gall bladder and intestine (AID 686;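 active = a full or partial loss of lipid-probe fluorescence in the fish gall bladder, intestine or both, judged by eye; inactive = no fluorescence loss, or compound toxic to the fish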;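 note: larvae 5 to 7 days old with five fish per well; signal comes from phospholipase A2 cleavage of quenched PED6 carried via bile; overnight exposure to compound and PED6 before scoring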). The settings on record: Zebrafish larvae PED6 lipid processing, fluorescence scoring; screened at 20 µM (by protocol). Summed up:
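System: live zebrafish larvae aged 5-7 days, whole organism; measure: graded gall bladder and intestinal fluorescence inhibition per well; incubation: overnight exposure; reagent: ingested quenched lipid PED6 at 100 nM; signal: By-eye fluorescence microscopy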

Assay [9] in a line: loss of swimming-algae plug formation – whole organism, Chlamydomonas reinhardtii, WT vs cilia-less mutant, absorbance, 96-well, primary screen (AID 463189;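 active = inhibition at or above 50% relative to wild type and mutant plate controls; inactive = inhibition below 50%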;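 note: 0% = wild type cc124 cells in DMSO and 100% = ciliumless bld1 mutant cells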). The note with it: Chlamydomonas reinhardtii gravitaxis, OD600 absorbance, 2 days; at 10 µM; stronger effect = higher value.
[10] abbreviates: measured here: cell density z-score.
The mark [11] stands for this setting: measured here: nuclear c-Myc green intensity z-score.
[12] abbreviates: measured here: nuclear pErk red intensity z-score, stronger effect = higher value.

Calls of active or inactive are those of the source.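 Rule for the calls, unless noted: active = visually confirmed hit in the image check and inhibition above 20%; inconclusive = visually confirmed hit but inhibition not above 20%; inactive = no visual hit in the image check.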

What is called inhibition is the relative decrease from the control value, in per cent.

Dual specificity protein phosphatase 6 (Homo sapiens), sequence (Q16828 whole entry, looked up): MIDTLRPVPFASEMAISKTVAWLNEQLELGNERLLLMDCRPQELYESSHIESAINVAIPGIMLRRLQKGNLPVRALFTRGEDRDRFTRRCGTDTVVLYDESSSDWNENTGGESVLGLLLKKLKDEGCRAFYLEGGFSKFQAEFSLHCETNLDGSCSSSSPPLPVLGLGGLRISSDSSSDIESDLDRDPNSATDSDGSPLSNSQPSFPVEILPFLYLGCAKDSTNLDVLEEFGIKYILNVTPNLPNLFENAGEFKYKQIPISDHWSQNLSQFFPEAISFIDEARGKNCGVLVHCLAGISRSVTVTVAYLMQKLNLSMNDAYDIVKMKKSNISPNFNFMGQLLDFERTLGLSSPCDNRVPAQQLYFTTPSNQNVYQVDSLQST
Muscarinic acetylcholine receptor M4 (Homo sapiens), sequence (P08173 whole entry, looked up): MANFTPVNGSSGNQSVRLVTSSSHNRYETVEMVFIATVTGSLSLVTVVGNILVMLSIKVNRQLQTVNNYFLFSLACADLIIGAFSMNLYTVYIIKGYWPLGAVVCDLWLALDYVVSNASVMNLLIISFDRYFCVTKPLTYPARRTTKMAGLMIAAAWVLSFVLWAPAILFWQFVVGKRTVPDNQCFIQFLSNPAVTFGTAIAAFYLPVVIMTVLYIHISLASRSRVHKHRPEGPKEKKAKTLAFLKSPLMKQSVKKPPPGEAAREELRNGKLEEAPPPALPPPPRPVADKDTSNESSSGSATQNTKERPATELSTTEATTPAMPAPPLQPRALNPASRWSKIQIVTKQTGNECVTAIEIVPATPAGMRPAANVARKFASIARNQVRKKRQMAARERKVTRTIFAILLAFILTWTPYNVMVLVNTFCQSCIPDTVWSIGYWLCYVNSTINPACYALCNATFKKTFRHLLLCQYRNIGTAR
Voltage-gated potassium channel subunit beta-2 (Rattus norvegicus), sequence (P62483 whole entry, looked up): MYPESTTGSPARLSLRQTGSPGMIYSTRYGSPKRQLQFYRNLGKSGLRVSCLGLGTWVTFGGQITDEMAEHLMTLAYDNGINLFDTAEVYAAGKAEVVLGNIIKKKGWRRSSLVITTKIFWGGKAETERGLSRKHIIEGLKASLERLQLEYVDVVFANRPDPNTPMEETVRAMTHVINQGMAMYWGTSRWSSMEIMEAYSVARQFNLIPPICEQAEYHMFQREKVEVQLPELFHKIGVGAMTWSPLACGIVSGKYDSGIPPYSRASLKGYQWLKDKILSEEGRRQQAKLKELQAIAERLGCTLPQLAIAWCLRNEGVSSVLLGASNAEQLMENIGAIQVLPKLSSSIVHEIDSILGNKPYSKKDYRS

In the case of `COc1cc(S(=O)(=O)N2CCN(C)CC2)c(OC)cc1Br`, the cell count in [1] came out at 616. Further, the inhibition in [1] was 13.9% (inactive); in assay [2] it was -43.1% (inactive); in assay [4], 1.63% (inactive); in assay [9], 21% (inactive). Also, in assay [2], the nuclei count stood at 114%. The z-score was 0.0206 in [3] (setting [10]), -1.18 in assay [3] (setting [11]) and -0.865 in assay [3] (setting [12]). Besides, the fluorescence slope was -0.424 (inactive) in assay [5] and 0.00502 (inactive) in [7]. For the same compound, in assay [6], the NADPH fluorescence slope was -3.6e-05 (inactive). The compound was classed as inactive in assay [8].

In the case of `Cn1c(=O)c2c(nc(NCc3ccco3)n2Cc2ccc(Cl)cc2Cl)n(C)c1=O`, the cell count in assay [1] is 644. In addition, the inhibition in [1] is 3.3% (inactive); in assay [2], -21.8% (inactive); in [4], 12.8% (inactive); in assay [9], -11.8% (inactive). Also, in assay [2], the nuclei count came to 104%. The z-score in assay [3] (setting [10]) is -0.0402; in assay [3] (setting [11]) it was -0.421; in assay [3] (setting [12]) it was 0.466. Also, the fluorescence slope in assay [5] was -0.405 (inactive); in assay [7], 0.00546 (inactive). In addition, the NADPH fluorescence slope in [6] is -1.9e-05 (inactive). Moreover, in assay [8], the compound was classed as inactive.

Turning to `CCOC(=O)c1c(C)oc2ccc(OCC(=O)C(C)(C)C)cc12`, in assay [1], the cell count is 668. The inhibition in assay [1] is -6% (inactive); in assay [2], -24.4% (inactive); in assay [4], 20.2% (inactive); in [9], -8.35% (inactive). Moreover, the nuclei count in [2] was determined as 124%. In addition, the values for the z-score in assay [3] (setting [10]), in assay [3] (setting [11]) and in assay [3] (setting [12]) were 0.82, -1.27 and 0.55, respectively. Further, the fluorescence slope is -0.435 (inactive) in assay [5] and 0.00509 (inactive) in assay [7]. For the same compound, in [6], the NADPH fluorescence slope is -5.9e-05 (inactive). The result in assay [8] was inactive.

As to `Cc1ccc(-c2nnc(-c3ccccc3)o2)cc1Br`, the cell count in assay [1] was found to be 570. For the same compound, the inhibition in assay [1] is -3.8% (inactive); in assay [2], 33% (inactive); in assay [4], 1.63% (inactive); in [9], 2.02% (inactive). The nuclei count in [2] was found to be 98.9%. The z-score is -0.752 in [3] (setting [10]), 0.492 in assay [3] (setting [11]) and -1.02 in assay [3] (setting [12]). Besides, the fluorescence slope is -0.564 (inactive) in [5] and 0.00616 (inactive) in assay [7]. In assay [6], the NADPH fluorescence slope is 6e-06 (inactive). For the same compound, the compound was called inactive in assay [8].

Regarding `CCOC(=O)C1=C(N)N2C(=O)CSC2=C(C(=O)OC)C1`, the cell count in assay [1] came to 523. The inhibition in [1] was 1.5% (inactive); in assay [2] it was -111% (inactive); in [4] it was 5.42% (inactive); in [9], -0.259% (inactive). For the same compound, the nuclei count in assay [2] is 138%. Besides, the figures for the z-score in [3] (setting [10]), in assay [3] (setting [11]) and in assay [3] (setting [12]) were 0.366, 1.6 and -1.91, respectively. Also, the fluorescence slope in assay [5] was -0.476 (inactive); in [7] it was 0.00418 (inactive). Also, the NADPH fluorescence slope in [6] was -0.000109 (inactive). Further, the result in [8] was inactive.

Turning to `CN(C)c1cccc2c(S(=O)(=O)N3CCOCC3)cccc12`, the cell count in [1] amounted to 607. Moreover, the inhibition is -7.5% (inactive) in assay [1], -24.7% (inactive) in assay [2], -9.91% (inactive) in [4] and -1.61% (inactive) in assay [9]. In assay [2], this compound showed a nuclei count of 157%. Moreover, the values for the z-score in [3] (setting [10]), in assay [3] (setting [11]) and in assay [3] (setting [12]) were -2.51, 1.31 and -0.367, respectively. The figures for the fluorescence slope in assay [5] and in [7] were -0.275 (inactive) and 0.00799 (inactive), respectively. Moreover, the NADPH fluorescence slope in assay [6] is -7.8e-05 (inactive). Further, the outcome in [8] was inactive.

`CCC1(C)Cc2c(sc(NC(=O)CCC(=O)O)c2C#N)CO1` (stereo unspecified): the cell count in assay [1] amounted to 525. For the same compound, the inhibition in assay [1] is -3.4% (inactive); in assay [2], -47% (inactive); in assay [4] it was 9.91% (inactive); in assay [9] it was -2.53% (inactive). The same compound registered a nuclei count in [2] of 165%. The results for the z-score in assay [3] (setting [10]), in assay [3] (setting [11]) and in assay [3] (setting [12]) were 1.02, 0.907 and 0.102, respectively. In addition, the fluorescence slope is -0.382 (inactive) in assay [5] and 0.00482 (inactive) in [7]. Moreover, in assay [6], the NADPH fluorescence slope was -5.7e-05 (inactive). For the same compound, in [8], the outcome was inactive.

For `COc1ccccc1NC(=O)CSc1nnc(-c2ccc(NC(C)=O)cc2)n1C`, the cell count in assay [1] turned out to be 661. Further, the inhibition is -6% (inactive) in assay [1], -36.2% (inactive) in [2], 12.8% (inactive) in assay [4] and -1.17% (inactive) in assay [9]. Besides, the nuclei count in assay [2] turned out to be 198%. For the same compound, the figures for the z-score in assay [3] (setting [10]), in assay [3] (setting [11]) and in [3] (setting [12]) were -0.0402, -0.306 and 0.506, respectively. Besides, the fluorescence slope in assay [5] is -0.46 (inactive); in assay [7], 0.00538 (inactive). For the same compound, the NADPH fluorescence slope in assay [6] is -0.000106 (inactive). Besides, the result in assay [8] was inactive.

On to `OC1(C2(O)CC(c3ccccc3)ON2)CCCCC1` (stereo unspecified), for which the cell count in [1] worked out at 713. For the same compound, the inhibition was 6.2% (inactive) in assay [1], -8.5% (inactive) in [2], -5.81% (inactive) in assay [4] and 0.004% (inactive) in assay [9]. Besides, the nuclei count in [2] was 141%. For the same compound, the z-score was 0.0893 in assay [3] (setting [10]), 0.138 in [3] (setting [11]) and -1.51 in assay [3] (setting [12]). In addition, the values for the fluorescence slope in assay [5] and in assay [7] were -0.444 (inactive) and 0.00531 (inactive), respectively. The NADPH fluorescence slope in assay [6] is -3.6e-05 (inactive). Also, the compound was classed as inactive in [8].

On to `COc1ccc(/C(O)=C2\C(=O)C(=O)N(Cc3ccco3)C2c2cc(OC)ccc2OC)cc1` (stereo unspecified), for which, in assay [1], the cell count is 613. Besides, the inhibition in assay [1] was -13.1% (inactive); in assay [2], -6% (inactive); in assay [4] it was 5.42% (inactive); in assay [9], -2.62% (inactive). This compound also had a nuclei count in assay [2] of 161%. For the same compound, the z-score in assay [3] (setting [10]) is 0.378; in [3] (setting [11]), -0.392; in [3] (setting [12]), -0.39. The fluorescence slope in assay [5] is -0.452 (inactive); in assay [7], 0.00573 (inactive). In addition, in assay [6], the NADPH fluorescence slope was -1.6e-05 (inactive). Moreover, in assay [8], the compound was called inactive.

With `CCN(CC)c1nc(C)c2c(c1C#N)CC(C)(C)OC2`, in assay [1], the cell count worked out at 491. The inhibition is -5.9% (inactive) in [1], -142% (inactive) in assay [2], 13.4% (inactive) in [4] and -9.09% (inactive) in assay [9]. For the same compound, the nuclei count in assay [2] came out at 118%. Besides, the z-score is -2.08 in [3] (setting [10]), 0.916 in [3] (setting [11]) and -0.636 in assay [3] (setting [12]). For the same compound, the fluorescence slope in assay [5] is -0.462 (inactive); in assay [7] it was 0.00447 (inactive). In addition, the NADPH fluorescence slope in assay [6] was -1.1e-05 (inactive). Moreover, in assay [8], the result was inactive.

For the compound `COc1ccccc1C1/C(=C(/O)c2ccc(C)cc2)C(=O)C(=O)N1CCN1CCOCC1` (stereo unspecified), in assay [1], the cell count is 652. For the same compound, the inhibition in assay [1] was -11.9% (inactive); in [2], -32.2% (inactive); in [4] it was -2.09% (inactive); in assay [9] it was 0.641% (inactive). In [2], this compound had a nuclei count of 133%. In addition, the results for the z-score in [3] (setting [10]), in [3] (setting [11]) and in assay [3] (setting [12]) were -0.486, -0.67 and 0.136, respectively. Besides, the fluorescence slope in assay [5] is -0.506 (inactive); in assay [7], 0.0067 (inactive). In addition, the NADPH fluorescence slope in assay [6] is -4e-05 (inactive). In [8], the call was inactive.

Values taken from PubChem BioAssay.
